Laboratory results as given in article PMC9850729 (ACS Omega, 2023).
Residues, ends and D or L forms follow the SMILES beside them.

How the values were obtained:
Type in all cases: cell-based
MCF-7 cells [1] = experiment: MTT viability assay, MCF-7; conditions: read-out: IC50 MCF-7, 2 h peptide treatment, 6.25-200 μg mL^–1, n = 3
Outline: (§1)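 Cancer cells were cultured in supplemented RPMI-1640, seeded at 1×10^4 per well, adhered 12 h and synchronized 12 h in incomplete medium. Peptide was applied at 6.25–200 μg mL⁻¹ for 2 h, then MTT was added for 4 h, formazan dissolved in DMSO, and absorbance read at 575 nm; n = 3. Selectivity was taken as the IC₅₀ in MCF-12 cells, foreskin-derived primary fibroblasts or erythrocytes divided by the cancer-cell IC₅₀.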

MDA-MB-231 cells = experiment: MTT viability assay, MDA-MB-231; conditions: read-out: IC50 MDA-MB-231, 2 h peptide treatment, 6.25-200 μg mL^–1, n = 3
Outline: as §1

MCF-7 cells [2] = experiment: Wound-healing assay; conditions: substance alone (peptide at IC50), n = 12

| SMILES | IC50 (MCF-7 cells [1]) | IC50 (MDA-MB-231 cells) | wound area reduced (MCF-7 cells [2]; MCF-7, 24 h after the wound) | wound area reduced (closure) (MCF-7 cells [2]; MCF-7, 48 h after the wound) |
| --- | --- | --- | --- | --- |
| N=C(N)NCCC[C@H](NC(=O)[C@H](CCCNC(=N)N)NC(=O)[C@H](Cc1c[nH]c2ccccc12)NC(=O)[C@H](CCC(N)=O)NC(=O)[C@H](Cc1c[nH]c2ccccc12)NC(=O)[C@H](CCCNC(=N)N)NC(=O)[C@H](Cc1c[nH]c2ccccc12)NC(=O)[C@H](CCC(N)=O)NC(=O)[C@H](Cc1c[nH]c2ccccc12)NC(=O)[C@H](CCCNC(=N)N)NC(=O)[C@@H](N)CCCNC(=N)N)C(N)=O [RR-1-RR] (H-RRWQWRWQWRR-NH2) | 58 µM | 67 µM | – | – |
| N=C(N)NCCC[C@H](NC(=O)[C@H](Cc1c[nH]c2ccccc12)NC(=O)[C@H](CCC(N)=O)NC(=O)[C@H](Cc1c[nH]c2ccccc12)NC(=O)[C@H](CCCNC(=N)N)NC(=O)[C@H](Cc1c[nH]c2ccccc12)NC(=O)[C@H](CCC(N)=O)NC(=O)[C@H](Cc1c[nH]c2ccccc12)NC(=O)[C@H](CCCNC(=N)N)NC(=O)[C@@H](N)CCCNC(=N)N)C(N)=O [RR-1-R] (H-RRWQWRWQWR-NH2) | 68 µM | 73 µM | – | – |
| C[C@]12CC[C@@H]3c4ccc(O)cc4CC[C@H]3[C@@H]1CC[C@@H]2O [estradiol] | – | – | about 20% | 40% |
